# MT stabilize HCS = microtubule stabilizers in HeLa cells, primary screen, imaging, high-content imaging. HeLa tubulin immunostaining HCS, 24 h; share of cells brighter than vehicle mean+2SD. % tubulin-high responders, % at 10 µM. 200,000 compounds, 0.83% hits;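 active means plate Z-score above 3 for both tubulin-high and condensed-nucleus cell shares, with cell loss under 80%, at 10 µM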;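 further: anti alpha tubulin signal scored within the nucleus-defined area of each cell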
# RAM inhibit = inhibitors of the yeast RAM network, primary screen, dse1pr::URA3 reporter, 5-FOA selection | AID 868, 2007 | S. cerevisiae dse1pr::URA3 reporter, 5-FOA growth OD615, 2 d; analog-sensitive cbk1-as2 kinase mutant strain | inhibition, % at 50 µM | 190,000 compounds, 1.8% hits;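 active means inhibition above a set limit, 3 SD over mean compound inhibition, cut at about 8.4% in these data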;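 further: 0% = DMSO-only wells with no growth and 100% = 10 µM 1-NA-PP1 full growth; inhibition rescues growth on 5-FOA so higher OD means more RAM inhibition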
# b-catenin transl = modulators of beta-catenin nuclear translocation, primary screen, imaging, HeLa cells, immunofluorescence, high-content; nuclear translocation activity, % at 5 µM; 190,000 compounds, 0.3% hits; AID 1665, 2009;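 active means nuclear translocation activity above 50% at 5 µM, with a well cell count of 50 or more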;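 further: per-cell ratio of nuclear to cytoplasmic median beta-catenin stain intensity; plate controls were DMSO negative control for no effect and GSK-3 inhibitor IX positive control for full effect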
#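 Signal – beta-catenin immunofluorescence imaging with DAPI · Test system – human HeLa cell line · Dosing – 5 µM primary single dose, 0.1% DMSO, 0.02–20 µM confirmation series · Measure – % activation, nuclear-to-cytoplasmic median beta-catenin signal ratio per cell · Incubation – 24 h compound exposure at 37°C, 5% CO2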
# Yeast lifespan up = compounds extending yeast replicative lifespan, primary screen, S. cerevisiae, OD615 | S. cerevisiae growth with nicotinamide; deaD strain in restrictive glucose medium | inhibition of the nicotinamide effect, % at 10 µM | 130,000 compounds, 0.68% hits | AID 775, 2007;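 active means inhibition above a set limit, placed 3 SD over the median of all compounds, cut at about 26% in these data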;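 further: 0% = nicotinamide-treated wells and 100% = cells grown without nicotinamide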
#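 System: DeaD-strain S. cerevisiae / Buffer or medium: CSMM-D, restrictive glucose (dextrose) synthetic minimal medium / Probe or stimulus: nicotinamide, 1.5 mM, co-present with compound / Compound: one concentration, 10 µM, DMSO 0.25% / Incubation: 48 h compound exposure at 30 °C, humidified / Technique: optical density (absorbance) at 615 nm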
# Yeast growth inh = growth inhibitors of yeast BB579 in restrictive medium, primary screen, yeast lifespan-shortening project, S. cerevisiae; inhibition, % at 10 µM; OD615, 48 h; 140,000 compounds, 0.51% hits; AID 804, 2007;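 active means inhibition above a set limit, 3 SD over the mean compound inhibition, cut at about 44% in these data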
#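 Test system: S. cerevisiae DeaD strain BB579 yeast; Medium: restrictive CSMM-D medium; Compound: one dose, 10 µM compound with 0.25% DMSO; Incubation: 4 h cell preincubation, 48 h compound exposure, 30 °C humidified; Signal: OD at 615 nm; Benchmarks: amphotericin B at 10 µg/mL as positive control.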
# Efa HMGR inh = inhibitors of E. faecalis class II HMGR, primary screen, biochemical, Enterococcus faecalis. HMG-CoA reductase (Enterococcus faecalis, mvaE). purified E. faecalis HMGR, NADPH absorbance 340 nm kinetic. inhibition, % at 10 µM. 190,000 compounds, 0.41% hits;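 active means inhibition above a set limit, the median over all tested compounds plus 3 SD, cut at about 9.5% in these data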;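 further: enzyme runs in reverse so mevalonate oxidation gives rising NADPH absorbance; 0% = complete reaction with DMSO and 100% = background rate lacking mevalonate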
# An asterisk follows results filed as active; . = no result shown. This is a sample that favours compounds with a hit; in the whole collection about 3.5% have one here.
SMILES,MT stabilize HCS,RAM inhibit,b-catenin transl,Yeast lifespan up,Yeast growth inh,Efa HMGR inh
O=C(CSc1nc2ccccc2s1)c1cc2ccccc2o1,1.7,9.4*,-0.8,-5.2,-23.3,-12.8
Cc1c(OCc2ccc(C(=O)O)o2)ccc2c3c(c(=O)oc12)CCC3,3.5,9.4*,-5.1,-15.4,-12.8,-7.6
O=C(CCNC(=O)c1ccccc1Cl)Nc1nnc(C2CC2)s1,1.5,0.9,-0.2,.,.,-4.4
Cn1cc([N+](=O)[O-])c(C(=O)Nc2ccc(C3CCCCC3)cc2)n1,3.6,1.9,6.0,.,.,11.2*
Nc1cccc2c1C(=O)N(C(=O)c1ccc(Cl)c(S(=O)(=O)N3CCCCCC3)c1)C2=O,2.4,-0.7,-1.2,75.4*,-48.2,-4.4
CCOc1ccccc1OCCCCCc1c(C)n[nH]c1C,6.2,-0.6,0.9,-7.3,-18.5,-4.1
Cc1ccc(NC(=O)COc2ncnc3cc([N+](=O)[O-])ccc23)cc1S(=O)(=O)N1CCOCC1,.,.,-4.2,.,.,.
O=C(/C=C/c1cccc([N+](=O)[O-])c1)NCCSCc1c(Cl)cccc1Cl,3.0,9.7*,-1.2,-1.4,-45.7,-7.3
Cc1ccc(-n2c(O)c(C=Nc3ccccc3-c3n[nH]c(=S)[nH]c3=O)c3ccccc3c2=O)c(C)c1,1.7,10.8*,0.1,.,.,-0.3
CCOC(=O)C1CCCCN1Cc1ccc(OC)c(OC)c1 (stereo not drawn),.,.,-0.7,.,.,.
Cc1ccc2[nH]c(-c3ccccc3)cc(=O)c2c1,43.0*,0.4,92.9*,-23.8,-31.1,0.3
Cc1ccc(Cn2c([N+](=O)[O-])cnc2C)cc1,4.4,1.1,3.5,1.4,-28.5,-5.3
CCCCn1c(CCC(=O)O)nc2cc(S(=O)(=O)N(CC)CC)ccc21,.,.,-0.4,.,.,.
COc1cc(C(=O)N/N=C(\C)c2ccc3c(c2)OCO3)cc(OC)c1OC,20.3*,-0.7,12.2,.,.,-2.5
Cc1cc(C)n(-c2nc(C)nc3c2cnn3-c2ccccc2)n1,2.0,2.6,-1.2,-14.6,-51.1,0.4
COCCn1c(N)c(N(Cc2ccccc2)C(=O)Cc2c(Cl)cccc2Cl)c(=O)[nH]c1=O,2.9,2.5,-1.3,.,.,-2.7
COc1ccccc1C(=O)Nc1ccc(C(=O)/C=C/c2cccs2)cc1,1.6,4.7,-0.3,-1.6,-24.9,-0.7
O=S(=O)(c1ccc(S(=O)(=O)N(Cc2ccccc2)Cc2ccco2)cc1)N1CCCC1,3.2,.,.,.,.,.
CCn1c(SCC(=O)N/N=C/c2ccc(C)s2)nc2ccccc21,20.1*,1.7,45.9,-5.8,-28.0,-3.8
CCC(=O)N1CCN(CCN=CC2=C(O)CC(c3cccs3)CC2=O)CC1 (stereo not drawn),2.4,0.9,-3.3,52.9*,-28.1,0.6
Cc1ccc(-c2cc(C(=O)Nc3ccc(S(=O)(=O)Nc4ncccn4)cc3)[nH]n2)c(O)c1C,.,.,-0.2,.,.,.
COc1ccc(C(=O)On2c(-c3ccc(Br)cc3)nc3ccccc3c2=O)cc1,2.5,2.7,-1.3,96.0*,-32.7,2.7
CN(C)c1ccc(-c2nn3c(-c4ccccc4Cl)nnc3s2)cc1,29.4*,3.4,78.4*,-0.4,-58.4,3.2
O=C(CSc1nnc(-c2ccco2)n1Cc1ccco1)Nc1ccccc1,2.0,11.3*,-3.8,-7.8,-19.4,-6.0
Cc1ccccc1NC(=O)C(C)n1c2ccccc2c2nc(=O)cc(C)n21 (stereo not drawn),.,.,1.6,.,.,.
SMILES,MT stabilize HCS,RAM inhibit,b-catenin transl,Yeast lifespan up,Yeast growth inh,Efa HMGR inh
COc1ccc2oc(=Nc3cccc(F)c3)c(C(N)=O)cc2c1,8.9,2.4,61.2*,.,.,-6.3
O=C(O)CCC(=O)/C=C/c1ccccc1,2.6,-0.5,-0.8,.,.,11.9*
COC(=O)c1c(-c2ccc(F)cc2)csc1NC(=O)C1CCCO1 (stereo not drawn),2.2,0.4,1.7,.,.,-3.1
O=C(NCc1ccco1)C(c1ccco1)N(Cc1cccs1)C(=O)Cn1nnc2ccccc21 (stereo not drawn),2.8,9.5*,0.8,.,-46.4,2.3
CCCn1nc(-c2ccccc2)c2nc3ccccc3nc21,7.7,9.6*,-6.6,-10.2,6.7,-4.4
COc1ccc(-n2cnc3cc(NCc4cccs4)ccc32)cc1,2.6,0.4,-3.4,-30.1,-9.1,4.0
COc1ccccc1N1CCN(C(=O)c2ccc(Cl)c(S(=O)(=O)NCc3ccco3)c2)CC1,50.2*,1.6,129.3*,-4.0,-27.9,1.0
COc1ccccc1-c1nnc2sc(-c3ccc(N(C)C)cc3)nn12,7.7,5.2,74.2*,0.5,-33.8,-0.5
CCOc1ccccc1N(CC(=O)NCCSc1ccccc1)S(C)(=O)=O,1.3,0.8,1.2,.,.,-3.7
O=c1cc(N2CCN(c3ccc(F)cc3)CC2)[nH]c(=O)n1C1CCCCC1,27.3*,1.7,2.0,-9.1,-38.9,-2.5
O=C(c1ccncc1)N(c1ccc2oc3c(c2c1)CCCC3)S(=O)(=O)c1cccc([N+](=O)[O-])c1,2.7,2.7,-0.2,2.5,-43.5,-0.4
Cn1c(=O)c2c(nc(Cc3ccc(N)cc3)n2C)n(C)c1=O,.,.,0.7,.,.,.
Cc1cccc(NC(=O)Cn2c(=O)n(C)c3ccccc32)c1,3.2,1.4,0.8,.,-40.1,11.8*
N#Cc1ccccc1Sc1ccccc1C(=O)OCC(N)=O,3.7,5.2,-0.2,.,.,2.5
COc1ccccc1NC(=O)OCC#CCOC(=O)Nc1ccccc1OC,.,.,0.5,.,.,.
Cc1ccc(-c2csc3ncnc(NS(=O)(=O)c4ccc(Cl)cc4)c23)cc1,8.2,9.2*,-0.9,6.4,-32.5,0.2
CCCCCCCCn1ccc(=N)cc1,.,.,1.7,.,.,.
Cc1[nH][nH]c(=O)c1C(c1c(C)[nH][nH]c1=O)c1cn(Cc2ccc(Cl)c(Cl)c2)c2ccccc12,5.6,3.0,98.8*,7.5,-11.7,39.2*
Cc1c(C(=O)NCCSCc2ccc(Cl)cc2Cl)cccc1[N+](=O)[O-],2.8,10.8*,-1.7,-4.4,-32.5,0.6
CC1CN(C(=O)CSc2nnc(-c3ccncc3)n2-c2ccccc2)CC(C)O1 (stereo not drawn),3.5,2.1,.,-11.9,-21.3,-2.4
COc1ccc(C)cc1NC(=O)C(OC(=O)c1cc(C)oc1C)c1ccccc1 (stereo not drawn),2.8,11.3*,-0.4,4.5,-12.5,0.2
Nc1nc(-c2ccccn2)nc(N)c1Cc1ccc(Cl)cc1Cl,2.8,1.7,1.1,.,.,-2.0
